In ChEMBL document CHEMBL1149279, “2,4,6-trisubstituted pyrimidines as a new class of selective adenosine A1 receptor antagonists” (J Med Chem, 2004):

Key:
[1] = molecular target: T1, Adenosine receptor A1 (Homo sapiens) (UniProt P30542); assay: Displacement of [3H]DPCPX from human adenosine A1 receptor expressed in CHO cells at 1 uM; format: cell-based
T1 sequence (whole entry): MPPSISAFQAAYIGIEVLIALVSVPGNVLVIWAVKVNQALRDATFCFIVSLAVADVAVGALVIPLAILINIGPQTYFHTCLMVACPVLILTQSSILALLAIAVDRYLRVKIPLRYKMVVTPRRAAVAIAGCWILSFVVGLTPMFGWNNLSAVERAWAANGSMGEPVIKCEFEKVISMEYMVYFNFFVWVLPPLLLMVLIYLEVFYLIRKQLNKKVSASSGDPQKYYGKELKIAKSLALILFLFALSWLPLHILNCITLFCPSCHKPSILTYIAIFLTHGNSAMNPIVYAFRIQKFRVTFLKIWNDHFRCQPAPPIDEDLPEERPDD

[2] = molecular target: T2, Adenosine receptor A3 (Homo sapiens) (UniProt P0DMS8); assay: Displacement of [125I]AB-MECA from human adenosine A3 receptor expressed in HEK293 cells at 1 uM; format: cell-based
T2 sequence (whole entry): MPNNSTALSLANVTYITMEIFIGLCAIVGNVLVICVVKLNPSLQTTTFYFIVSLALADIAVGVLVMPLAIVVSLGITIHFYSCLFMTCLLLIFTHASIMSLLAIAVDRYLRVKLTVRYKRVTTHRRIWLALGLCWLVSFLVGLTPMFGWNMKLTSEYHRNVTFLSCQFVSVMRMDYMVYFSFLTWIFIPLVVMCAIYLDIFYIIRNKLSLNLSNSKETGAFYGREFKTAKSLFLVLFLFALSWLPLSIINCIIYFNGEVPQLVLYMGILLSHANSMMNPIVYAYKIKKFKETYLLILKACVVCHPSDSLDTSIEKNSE

Adenosine receptor A2a [3] = molecular target: T3, Adenosine receptor A2a (Homo sapiens, UniProt P29274); assay: Displacement of [3H]ZM241385 from human adenosine A2A receptor expressed in HEK293 cells at 1 uM; format: cell-based
T3 sequence (P29274 whole entry): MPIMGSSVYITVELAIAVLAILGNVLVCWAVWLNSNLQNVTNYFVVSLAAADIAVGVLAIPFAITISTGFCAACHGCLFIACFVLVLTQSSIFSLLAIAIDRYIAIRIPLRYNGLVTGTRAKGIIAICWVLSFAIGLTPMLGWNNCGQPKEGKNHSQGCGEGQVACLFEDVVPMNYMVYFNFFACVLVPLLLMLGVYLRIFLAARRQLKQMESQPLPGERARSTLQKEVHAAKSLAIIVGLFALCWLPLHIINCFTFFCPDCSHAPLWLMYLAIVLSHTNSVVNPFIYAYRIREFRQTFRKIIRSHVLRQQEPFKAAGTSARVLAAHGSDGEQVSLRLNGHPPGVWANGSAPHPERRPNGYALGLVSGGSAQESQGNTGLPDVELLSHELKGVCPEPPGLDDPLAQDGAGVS

Adenosine receptor A2a [4] = molecular target: T3, Adenosine receptor A2a; assay: Displacement of [3H]ZM-241385 from human adenosine A2A receptor expressed in HEK293 cells; format: cell-based
[5] = molecular target: T1, Adenosine receptor A1 (Homo sapiens); assay: Antagonist activity at human adenosine A1 receptor expressed in CHO cells assessed as reversal of CPA-induced effect on forskolin-stimulated cAMP production at 10 uM; format: functional, cell-based; conditions: filed as antagonist
[6] = molecular target: T4, Adenosine receptor A2b (Homo sapiens) (UniProt P29275); assay: Displacement of [3H]MRS1754 from human adenosine A2B receptor expressed in CHO cells at 1 uM; format: cell-based
T4 sequence (whole entry): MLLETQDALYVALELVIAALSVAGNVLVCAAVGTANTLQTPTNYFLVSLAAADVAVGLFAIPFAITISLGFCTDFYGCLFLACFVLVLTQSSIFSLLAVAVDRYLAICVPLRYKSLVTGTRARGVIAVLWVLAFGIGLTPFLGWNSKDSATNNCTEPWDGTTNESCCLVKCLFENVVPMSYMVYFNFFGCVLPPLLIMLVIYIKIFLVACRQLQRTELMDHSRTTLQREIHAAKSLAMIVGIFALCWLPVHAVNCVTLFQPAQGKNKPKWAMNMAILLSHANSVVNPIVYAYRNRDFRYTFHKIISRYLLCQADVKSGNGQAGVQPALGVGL
Procedure, shortened: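 CHO cells stably transfected with human A2B supply the membranes (20 μg protein). [3H]MRS1754 at 1.2 nM final, 1 h at 25 °C in 50 mM Tris/HCl, 10 mM MgCl2, 1 mM EDTA, 0.01 w/v % CHAPS. Nonspecific binding with 1 mM NECA. Filtration and scintillation counting; % displacement at 1 μM, n = 2.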

Adenosine receptor A3 = molecular target: T5, Adenosine receptor A3 (Homo sapiens, UniProt P0DMS8); assay: Displacement of [125I]AB-MECA from human adenosine A3 receptor expressed in HEK293 cells; format: cell-based
T5 sequence (P0DMS8 whole entry): T2 sequence (whole entry)

[7] = molecular target: T1, Adenosine receptor A1 (Homo sapiens); assay: Antagonist activity at human adenosine A1 receptor expressed in CHO cells assessed as effect on forskolin-stimulated cAMP production at 1 uM; format: functional, cell-based; set-up: scale not given: the % may be the effect or the level left; conditions: filed as antagonist
Procedure, shortened: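 Human A1-expressing CHO cells, 2 × 10^5/well, grown overnight; in HEPES/DMEM (pH 7.4) with adenosine deaminase 0.8 IU/mL, rolipram 50 μM and cilostamide 50 μM, 30 min at 37 °C. Then CPA 1 μM, test compound 1 μM, 10 min; forskolin 10 μM added for 15 min. Stopped with ice-cold 0.1 M HCl. cAMP measured by [3H]cAMP/PKA competition; normalized to CPA (0%) and forskolin (100%). Three independent experiments in duplicate.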

[8] = molecular target: Adenosine receptors; A1 & A3 (Homo sapiens) (UniProt P30542+P0DMS8); assay: Selectivity for human adenosine A1 receptor over human adenosine A3 receptor; format: protein assay
Adenosine receptor A1 = molecular target: T6, Adenosine receptor A1 (Homo sapiens, UniProt P30542); assay: Displacement of [3H]DPCPX from human adenosine A1 receptor expressed in CHO cells; format: cell-based
T6 sequence (P30542 whole entry): T1 sequence (whole entry)

| Activity [2] | Activity (Adenosine receptor A2a [3]) | Ki (Adenosine receptor A2a [4]) | Ki (Adenosine receptor A3) | Ki (Adenosine receptor A1) | SMILES | other results |
| --- | --- | --- | --- | --- | --- | --- |
| 30% | 0% |  |  |  | O=C(Nc1nc(-c2ccccc2)cc(-c2ccccc2)n1)c1ccc(Cl)c(Cl)c1 | Activity [1]: 0% |
|  |  | 0.899 µM (antagonist) | 0.147 µM (antagonist) |  | CCC(C)C(=O)Nc1cc(-c2ccccc2)nc(-c2ccccc2)n1 (centres undefined) | Activity [5]: Antagonist; Activity [6]: 44%; Activity [7]: 60% |
|  | 0% |  | 3.28 µM (antagonist) |  | O=C(Nc1nc(-c2ccccc2)cc(-c2ccccc2)n1)c1ccc(Cl)cc1 | Activity [1]: 0% |
|  |  | 0.376 µM (antagonist) | 0.267 µM (antagonist) |  | CC(C)C(=O)Nc1cc(-c2ccccc2)nc(-c2ccccc2)n1 | Selectivity ratio [8]: 24 |
| 32% |  | 0.208 µM (antagonist) |  |  | O=C(Nc1cc(-c2ccccc2)nc(-c2ccccc2)n1)C1CCCCC1 |  |
| 49% | 18% |  |  |  | CC(C)(C)C(=O)Nc1cc(-c2ccccc2)nc(-c2ccccc2)n1 |  |
|  | 31% |  | 0.237 µM (antagonist) |  | CC(=O)Nc1nc(-c2ccccc2)cc(-c2ccccc2)n1 |  |
| 4% | 0% |  |  | 0.224 µM (antagonist) | CC(C)(C)C(=O)Nc1nc(-c2ccccc2)cc(-c2ccccc2)n1 |  |
| 39% | 11% |  |  | 0.0114 µM (antagonist) | O=C(Nc1nc(-c2ccccc2)cc(-c2ccccc2)n1)C1CCCC1 | Activity [6]: 42% |
| 18% | 33% |  |  | 0.107 µM (antagonist) | O=C(Nc1nc(-c2ccccc2)cc(-c2ccccc2)n1)C1CCC1 |  |
|  |  | 0.124 µM (antagonist) | 0.167 µM (antagonist) |  | CCCC(=O)Nc1cc(-c2ccccc2)nc(-c2ccccc2)n1 |  |
|  |  | 0.179 µM (antagonist) | 0.178 µM (antagonist) |  | O=C(Nc1cc(-c2ccccc2)nc(-c2ccccc2)n1)C1CCC1 | Activity ([6]; filed as antagonist): 74% |
| 13% | 0% |  |  |  | Cc1ccc(C(=O)Nc2nc(-c3ccccc3)cc(-c3ccccc3)n2)cc1 | Activity [1]: 37% |
| 9% | 31% |  |  | 0.119 µM (antagonist) | O=C(Nc1nc(-c2ccccc2)cc(-c2ccccc2)n1)C1CCCCC1 |  |
| 33% | 0% |  |  |  | O=C(Nc1cc(-c2ccccc2)nc(-c2ccccc2)n1)c1ccc(Cl)cc1 | Activity [1]: 35% |
|  |  | 0.196 µM (antagonist) | 0.17 µM (antagonist) |  | O=C(Nc1cc(-c2ccccc2)nc(-c2ccccc2)n1)C1CCCC1 | Activity [5]: Antagonist; Activity ([6]; filed as antagonist): 52%; Activity [7]: 60% |
|  |  | 0.228 µM (antagonist) | 0.676 µM (antagonist) | 0.0249 µM (antagonist) | O=C(Nc1nc(-c2ccccc2)cc(-c2ccccc2)n1)C1CC1 |  |
|  | 48% |  | 0.392 µM (antagonist) | 0.109 µM (antagonist) | CCCCCC(=O)Nc1cc(-c2ccccc2)nc(-c2ccccc2)n1 |  |

| Activity [2] | Activity (Adenosine receptor A2a [3]) | Ki (Adenosine receptor A2a [4]) | Ki (Adenosine receptor A3) | Ki (Adenosine receptor A1) | SMILES | other results |
| --- | --- | --- | --- | --- | --- | --- |
| 41% | 45% |  |  |  | COc1ccc(C(=O)Nc2nc(-c3ccccc3)cc(-c3ccccc3)n2)cc1 | Activity [1]: 31% |
| 57% |  | 0.381 µM (antagonist) |  |  | CCC(CC)C(=O)Nc1cc(-c2ccccc2)nc(-c2ccccc2)n1 | Activity ([6]; filed as antagonist): 72% |
| 38% | 5% |  |  | 0.309 µM (antagonist) | O=C(Nc1nc(-c2ccccc2)cc(-c2ccccc2)n1)c1ccccc1 |  |
|  |  | 0.893 µM (antagonist) | 0.547 µM (antagonist) | 0.0464 µM (antagonist) | CCC(=O)Nc1nc(-c2ccccc2)cc(-c2ccccc2)n1 |  |
|  |  | 0.0819 µM (antagonist) | 0.0224 µM (antagonist) |  | CCC(=O)Nc1cc(-c2ccccc2)nc(-c2ccccc2)n1 | Selectivity ratio [8]: 2 |
| 41% | 22% |  |  | 0.368 µM (antagonist) | O=C(Nc1nc(-c2ccccc2)cc(-c2ccccc2)n1)c1cccc(Cl)c1 |  |
| 27% | 11% |  |  | 0.0271 µM (antagonist) | CCC(CC)C(=O)Nc1nc(-c2ccccc2)cc(-c2ccccc2)n1 |  |
|  |  | 0.189 µM (antagonist) | 0.025 µM (antagonist) | 0.00758 µM (antagonist) | O=C(Nc1cc(-c2ccccc2)nc(-c2ccccc2)n1)C1CC1 |  |
| 23% | 0% |  |  | 0.0276 µM (antagonist) | CCCCC(=O)Nc1nc(-c2ccccc2)cc(-c2ccccc2)n1 |  |
| 23% | 42% |  |  | 0.0251 µM (antagonist) | CC(C)CC(=O)Nc1nc(-c2ccccc2)cc(-c2ccccc2)n1 |  |
|  |  | 0.157 µM (antagonist) | 0.447 µM (antagonist) |  | CC(C)CC(=O)Nc1cc(-c2ccccc2)nc(-c2ccccc2)n1 |  |
| 24% | 0% |  |  |  | CCCCCC(=O)Nc1nc(-c2ccccc2)cc(-c2ccccc2)n1 | Activity [1]: 28% |
|  |  | 0.489 µM (antagonist) | 0.00688 µM (antagonist) |  | CC(=O)Nc1cc(-c2ccccc2)nc(-c2ccccc2)n1 |  |
|  | 17% |  | 1.3 µM (antagonist) |  | O=C(Nc1cc(-c2ccccc2)nc(-c2ccccc2)n1)c1ccccc1 | Selectivity ratio [8]: 2 |
|  | 0% |  | 1.17 µM (antagonist) |  | COc1ccc(C(=O)Nc2cc(-c3ccccc3)nc(-c3ccccc3)n2)cc1 | Activity [1]: 30% |
| 45% | 44% |  |  | 0.00887 µM (antagonist) | CC(C)C(=O)Nc1nc(-c2ccccc2)cc(-c2ccccc2)n1 | Activity ([6]; filed as antagonist): 79% |
| 38% | 7% |  |  | 0.0037 µM (antagonist) | CCCC(=O)Nc1nc(-c2ccccc2)cc(-c2ccccc2)n1 | Activity ([6]; filed as antagonist): 54% |
| 39% | 32% |  |  |  | CC(C)(C)CC(=O)Nc1cc(-c2ccccc2)nc(-c2ccccc2)n1 | Activity [6]: 4% |
